According to ChEMBL document CHEMBL4152264, “Design, synthesis, antiproliferative activity and docking studies of quinazoline derivatives bearing 2,3-dihydro-indole or 1,2,3,4-tetrahydroquinoline as potential EGFR inhibitors” (Eur J Med Chem, 2018):
Calls of active or inactive are those of the source. No cut-off for these calls is given here.

Key:
A549 [1] = assay: Antiproliferative activity against human A549 cells after 72 hrs by MTT assay; assay type: functional, cell-based
MCF7 = assay: Antiproliferative activity against human MCF7 cells after 72 hrs by MTT assay; assay type: functional, cell-based
PC-3 = assay: Antiproliferative activity against human PC3 cells after 72 hrs by MTT assay; assay type: functional, cell-based
Summary of the method: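 Cells grown in MEM with 10% FBS. About 4×10³ cells per well seeded and incubated 24 h at 37 °C, 5% CO₂. Compounds added at indicated final concentrations for 72 h. MTT at 5 µg/mL final for 4 h at 37 °C. Formazan dissolved in DMSO, absorbance read at 492 nm with 630 nm reference. Tested three times; IC50 is the mean of two determinations.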

[2] = target: Epidermal growth factor receptor (Homo sapiens, UniProt P00533); assay: Inhibition of wild type EGFR (unknown origin) using FAM-labeled peptide substrate after 10 mins by mobility shift assay
[3] = target: Epidermal growth factor receptor (Homo sapiens, UniProt P00533, T790M); assay: Inhibition of wild type EGFR T790M mutant (unknown origin) using FAM-labeled peptide substrate after 10 mins by mobility shift assay
A549 [4] = assay: Induction of apoptosis in human A549 cells assessed as early apoptotic cells at 0.5 uM after 48 hrs by Annexin V-FITC/propidium iodide staining based flow cytometry (reference value: 5.61%); assay type: functional
A549 [5] = assay: Induction of apoptosis in human A549 cells assessed as live cells at 0.5 uM after 48 hrs by Annexin V-FITC/propidium iodide staining based flow cytometry (reference value: 91.81%); assay type: functional
A549 [6] = assay: Induction of apoptosis in human A549 cells assessed as late apoptotic cells at 0.5 uM after 48 hrs by Annexin V-FITC/propidium iodide staining based flow cytometry (reference value: 2.07%); assay type: functional
A549 [7] = assay: Induction of apoptosis in human A549 cells assessed as necrotic cells at 0.5 uM after 48 hrs by Annexin V-FITC/propidium iodide staining based flow cytometry (reference value: 0.51%); assay type: functional
A549 [8] = assay: Induction of apoptosis in human A549 cells at 1.09 uM after 12 hrs by acridine orange staining based fluorescence microscopic method; assay type: functional, cell-based
Summary of the method: (§1)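 A549 cells, grown in MEM with 10% FBS, were exposed to compound for 12 h alongside an untreated control group. They were stained with acridine orange alone and viewed by inverted and fluorescence microscopy. Nuclear colour (green versus red), cell shrinkage, edge clarity, refraction and chromatin condensation were assessed visually.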

A549 [9] = assay: Induction of morphological changes in human A549 cells assessed as cell shrinkage at 1.09 uM after 12 hrs by acridine orange staining based fluorescence microscopic method; assay type: functional; summary of the method: as §1
A549 [10] = assay: Induction of morphological changes in human A549 cells assessed as chromatin condensation at 1.09 uM after 12 hrs by acridine orange staining based fluorescence microscopic method; assay type: functional, cell-based; summary of the method: as §1

Epidermal growth factor receptor (Homo sapiens, UniProt P00533, T790M), sequence (P00533 25-1210 T790M limits assumed): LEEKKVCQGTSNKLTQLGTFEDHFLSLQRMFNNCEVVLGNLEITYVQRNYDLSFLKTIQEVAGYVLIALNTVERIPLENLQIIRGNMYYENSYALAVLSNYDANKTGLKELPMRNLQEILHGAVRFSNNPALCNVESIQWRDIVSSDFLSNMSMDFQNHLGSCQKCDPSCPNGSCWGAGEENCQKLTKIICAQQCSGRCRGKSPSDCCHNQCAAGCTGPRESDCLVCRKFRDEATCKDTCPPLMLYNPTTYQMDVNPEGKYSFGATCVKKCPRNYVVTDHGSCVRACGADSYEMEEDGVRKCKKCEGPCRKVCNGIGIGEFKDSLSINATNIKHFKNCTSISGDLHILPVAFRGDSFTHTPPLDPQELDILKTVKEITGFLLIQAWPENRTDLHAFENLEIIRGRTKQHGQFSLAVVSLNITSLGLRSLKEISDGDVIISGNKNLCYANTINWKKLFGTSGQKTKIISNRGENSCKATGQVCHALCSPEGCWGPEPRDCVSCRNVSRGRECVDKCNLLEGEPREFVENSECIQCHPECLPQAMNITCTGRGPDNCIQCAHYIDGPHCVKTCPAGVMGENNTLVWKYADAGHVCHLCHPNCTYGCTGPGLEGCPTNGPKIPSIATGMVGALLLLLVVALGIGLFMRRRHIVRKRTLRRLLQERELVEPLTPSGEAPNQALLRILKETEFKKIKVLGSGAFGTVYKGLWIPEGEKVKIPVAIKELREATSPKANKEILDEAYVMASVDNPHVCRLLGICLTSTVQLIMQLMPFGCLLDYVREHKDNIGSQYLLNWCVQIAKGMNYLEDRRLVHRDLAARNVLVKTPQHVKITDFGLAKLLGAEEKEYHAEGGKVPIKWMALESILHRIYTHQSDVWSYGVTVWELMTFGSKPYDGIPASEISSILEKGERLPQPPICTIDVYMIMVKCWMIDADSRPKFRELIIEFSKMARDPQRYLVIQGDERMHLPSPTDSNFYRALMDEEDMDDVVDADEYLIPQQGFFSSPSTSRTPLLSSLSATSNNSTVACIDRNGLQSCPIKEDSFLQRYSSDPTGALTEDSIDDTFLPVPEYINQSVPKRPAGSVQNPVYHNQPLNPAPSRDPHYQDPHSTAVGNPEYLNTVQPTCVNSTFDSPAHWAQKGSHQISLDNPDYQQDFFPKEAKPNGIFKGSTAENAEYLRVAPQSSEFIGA
Epidermal growth factor receptor (Homo sapiens, UniProt P00533), sequence (P00533 whole entry): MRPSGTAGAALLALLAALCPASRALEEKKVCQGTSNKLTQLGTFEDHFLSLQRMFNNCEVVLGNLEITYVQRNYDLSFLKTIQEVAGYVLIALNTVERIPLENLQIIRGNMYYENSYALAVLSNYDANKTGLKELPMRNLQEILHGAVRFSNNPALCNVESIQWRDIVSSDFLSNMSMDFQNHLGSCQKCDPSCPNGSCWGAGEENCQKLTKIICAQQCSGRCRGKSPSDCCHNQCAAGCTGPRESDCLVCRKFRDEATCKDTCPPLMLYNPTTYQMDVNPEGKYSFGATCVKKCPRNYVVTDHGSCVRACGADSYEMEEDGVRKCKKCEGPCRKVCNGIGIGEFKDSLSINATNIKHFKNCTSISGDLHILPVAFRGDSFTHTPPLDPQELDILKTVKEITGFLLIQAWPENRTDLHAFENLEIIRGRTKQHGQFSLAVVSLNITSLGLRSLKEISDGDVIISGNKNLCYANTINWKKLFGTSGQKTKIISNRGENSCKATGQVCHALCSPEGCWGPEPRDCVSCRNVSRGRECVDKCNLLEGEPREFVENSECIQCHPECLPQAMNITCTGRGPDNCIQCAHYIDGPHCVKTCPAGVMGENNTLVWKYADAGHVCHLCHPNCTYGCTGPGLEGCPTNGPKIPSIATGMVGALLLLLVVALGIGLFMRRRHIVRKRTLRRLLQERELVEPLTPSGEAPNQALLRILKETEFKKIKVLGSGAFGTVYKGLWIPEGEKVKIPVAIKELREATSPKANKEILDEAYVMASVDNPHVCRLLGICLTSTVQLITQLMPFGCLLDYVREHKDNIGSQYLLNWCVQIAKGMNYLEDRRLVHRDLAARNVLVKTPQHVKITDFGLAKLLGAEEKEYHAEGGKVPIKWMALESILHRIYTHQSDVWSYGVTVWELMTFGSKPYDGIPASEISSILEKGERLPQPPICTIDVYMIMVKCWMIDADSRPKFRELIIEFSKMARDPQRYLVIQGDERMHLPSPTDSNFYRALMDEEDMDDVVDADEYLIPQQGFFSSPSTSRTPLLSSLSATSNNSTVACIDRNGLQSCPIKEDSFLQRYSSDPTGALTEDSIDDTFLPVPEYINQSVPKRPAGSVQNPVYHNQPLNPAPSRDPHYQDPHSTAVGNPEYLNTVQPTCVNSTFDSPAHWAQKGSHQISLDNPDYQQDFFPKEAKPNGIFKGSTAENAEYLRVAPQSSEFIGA

IC50 (A549 [1]; A549, 72 h): 1090 nM
IC50 (MCF7; MCF7, 72 h): 1340 nM
IC50 (PC-3; PC-3, 72 h): 1230 nM
IC50 [2]: 5 nM
IC50 [3]: 26 nM
SMILES: CN(C)C/C=C/C(=O)Nc1cc2c(N3CCc4ccccc43)ncnc2cc1O[C@@H]1CCOC1
Activity (A549 [1]): Dose-dependent effect
Activity (MCF7): Dose-dependent effect
Activity (PC-3): Dose-dependent effect
Activity (A549 [4]): 14.59%
Activity (A549 [5]): 80.01%
Activity (A549 [6]): 4.59%
Activity (A549 [7]): 0.81%
Activity (A549 [8]): Active
Activity (A549 [9]): Active
Activity (A549 [10]): Active
